Reference: ChEMBL document CHEMBL1158739, “Chemical constituents of the fruits of Morinda citrifolia (Noni) and their antioxidant activity” (J Nat Prod, 2005)
pIC50: −log10 of the molar value.

Columns and labels:
[1] = tested on: Radical scavenging activity; assay: Antioxidant activity assessed as DPPH radical scavenging activity after 30 mins; format: functional
In short: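 Samples in DMSO were plated in triplicate with 200 µM DPPH in EtOH, 37 °C, 30 min, dark, and absorbance read at 515 nm. Percent scavenging was taken against the DMSO control, with gallic acid as positive control. Screening was at 200 µg/mL final, and actives were retested at 2.5–20 µg/mL. IC50 came from linear regression extrapolation.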

[2] = Antioxidant activity assessed as 3-morpholinosydnonimine-derived peroxynitrite free radical scavenging activity after 5 mins
[3] = Antioxidant activity assessed as authentic peroxynitrite free radical scavenging activity after 5 mins
[4] = Antioxidant activity assessed as 3-morpholinosydnonimine-derived peroxynitrite free radical scavenging activity […]; format: functional
In short: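 Peroxynitrite was generated from SIN-1 (10 µM) and measured as oxidation of dihydrorhodamine 123, working solution 5 µM. Buffer was nitrogen-purged 50 mM Na2HPO4, 50 mM NaH2PO4, 90 mM NaCl and 5 mM KCl with 5 mM DTPA. Run at room temperature, fluorescence read at ex 485/em 530 nm; background and final intensities taken 5 min after treatment.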

[5] = Antioxidant activity assessed as authentic peroxynitrite free radical scavenging activity […]; format: functional
In short: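 Authentic peroxynitrite (10 µM, in 0.3 N NaOH) oxidizing dihydrorhodamine 123, working solution 5 µM. Buffer was nitrogen-purged 50 mM Na2HPO4, 50 mM NaH2PO4, 90 mM NaCl and 5 mM KCl with 5 mM DTPA. Room temperature, fluorescence at ex 485/em 530 nm; background and final intensities read 5 min after treatment.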

| SMILES | pIC50 [1] | pIC50 [2] | pIC50 [3] | pIC50 [4] | pIC50 [5] |
| --- | --- | --- | --- | --- | --- |
| COC(=O)C1=CO[C@@H](O[C@@H]2O[C@H](CO)[C@@H](O)[C@H](O)[C@H]2O)[C@H]2[C@@H]1C=C[C@@]21C=C(C(=O)c2ccc(O)c(OC)c2)C(=O)O1 [DEHYDROMETHOXYGAERTNEROSIDE] | < 4.52 | < 4.52 | < 4.52 |  |  |
| CO[C@@]1(CO)O[C@H](CO)[C@@H](O)[C@@H]1O | < 4.52 | < 4.52 | < 4.52 |  |  |
| COC(=O)C1=CO[C@@H](O[C@@H]2O[C@H](CO)[C@@H](O)[C@H](O)[C@H]2O)[C@@H]2[C@@H](CO)C[C@H](O)[C@H]12 | < 4.52 |  |  | < 4.52 | < 4.52 |
| OC[C@@H](O)[C@@H](O)[C@H](O)[C@H](O)CO [MANNITOL] | < 4.52 | < 4.52 | < 4.52 |  |  |
| O=C1O[C@H]2C=C(CO)[C@H]3[C@H](O[C@@H]4O[C@H](CO)[C@@H](O)[C@H](O)[C@H]4O)OC=C1[C@H]32 [DEACETYLASPERULOSIDE] | < 4.52 | < 4.52 | < 4.52 |  |  |
| O=C(O)c1cc(O)c(O)c(O)c1 [GALLIC ACID] | 5.57 |  |  |  |  |
| O=C1O[C@H]2C=C(CO)[C@@H](CO)[C@H]2[C@@H]1CO [BORRERIAGENIN] | < 4.52 | < 4.52 | < 4.52 |  |  |
| CO[C@]1(CO)O[C@H](CO)[C@@H](O)[C@@H]1O | < 4.52 | < 4.52 | < 4.52 |  |  |
| COC(=O)C1=CO[C@@H](O[C@@H]2O[C@H](CO)[C@@H](O)[C@H](O)[C@H]2O)C2C1[C@@H]1O[C@@H]1[C@]21O[C@H]1O (single isomer, unassigned; epimer a) [CITRIFOLININ B EPIMER A] | < 4.52 | < 4.52 | < 4.52 |  |  |
| CC(=O)OCC1=C[C@H](O)[C@@H]2C(C(=O)O)=CO[C@@H](O[C@H]3O[C@@H](CO)[C@H](O)[C@@H](O)[C@@H]3O)[C@H]12 [ASPERULOSIDIC ACID] | < 4.52 | < 4.52 | < 4.52 |  |  |
| C[C@@H]1O[C@@H](OC[C@H]2O[C@@H](Oc3c(-c4ccc(O)cc4)oc4cc(O)cc(O)c4c3=O)[C@H](O)[C@@H](O)[C@@H]2O)[C@H](O)[C@H](O)[C@H]1O [NICOTIFLOROSIDE] | < 4.52 | < 4.52 | < 4.52 |  |  |
| O=C/C=C/c1ccc2c(c1)O[C@@H](CO)[C@H](c1ccc(O)c(O)c1)O2 [AMERICANIN A] | 4.77 |  |  |  |  |
| COC(=O)C1=CO[C@@H](O[C@@H]2O[C@H](CO)[C@@H](O)[C@H](O)[C@H]2O)C2C1[C@@H]1O[C@@H]1[C@]21O[C@@H]1O (stereo not given in full) [CITRIFOLININ B EPIMER B] | < 4.52 | < 4.52 | < 4.52 |  |  |
| CC[C@H](CC[C@@H](C)[C@H]1CC[C@H]2[C@@H]3CC=C4C[C@@H](O[C@@H]5O[C@H](CO)[C@@H](O)[C@H](O)[C@H]5O)CC[C@]4(C)[C@H]3CC[C@]12C)C(C)C [SITOGLUSIDE] | < 4.52 | < 4.52 | < 4.52 |  |  |
| CC(=O)OCC1=C[C@@H]2OC(=O)C3=CO[C@@H](O[C@@H]4O[C@H](CO)[C@@H](O)[C@H](O)[C@H]4O)[C@H]1[C@@H]32 [ASPERULOSIDE] | < 4.52 | < 4.52 | < 4.52 |  |  |
| COC(=O)C1=CO[C@@H](O[C@@H]2O[C@H](CO)[C@@H](O)[C@H](O)[C@H]2O)[C@H]2[C@@H]1[C@@H]1O[C@@H]1[C@@]2(O)CO | < 4.52 | < 4.52 | < 4.52 |  |  |
| OC[C@H]1OC(O)[C@H](O)[C@@H](O)[C@@H]1O (stereo not given in full) [DEXTROSE] | < 4.52 | < 4.52 | < 4.52 |  |  |
| Nc1ccn([C@@H]2O[C@H](CO)[C@@H](O)[C@H]2O)c(=O)n1 [CYTIDINE] | < 4.52 | < 4.52 | < 4.52 |  |  |
